According to ChEMBL document CHEMBL3414501, “New platelet aggregation inhibitors based on pyridazinone moiety” (Eur J Med Chem, 2015):
The source made the active and inactive calls. The calls are words filed in the database; no cut-off is given here.

Key:
Assay type in all cases: functional, cell-based
[1] = Antiplatelet activity in human platelet assessed as inhibition of collagen-induced platelet aggregation incubated for 5 mins prior to collagen challenge measured over 5 mins by turbidimetric method
Procedure, shortened: (§1)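 Washed human platelets from buffy coat, resuspended in Tyrode-HEPES pH 7.4 with 2 mM CaCl2. Compound in DMSO preincubated with platelets, then collagen (2-4 μg/mL), CRP, thrombin, U-46619 or ionomycin added. Light transmission followed over 5 min in a dual-channel aggregometer (Born turbidimetry); aggregation taken as maximal transmission change. Non-collagen agonists tested at 20 μM compound; at least four experiments in duplicate.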

[2] = system: Platelet; experiment: Antiplatelet activity in human platelet assessed as inhibition of U-46619-induced platelet aggregation at 20 uM incubated for 5 mins prior to U-46619 challenge measured over 5 mins by […]; procedure, shortened: as §1
[3] = system: Platelet; experiment: Antiplatelet activity in human platelet assessed as inhibition of ionomycin-induced platelet aggregation at 20 uM incubated for 5 mins prior to U-46619 challenge measured over 5 mins by […]; conditions: in the assay text read “ionomycin challenge” for “U-46619 challenge”; procedure, shortened: as §1
[4] = system: Platelet; experiment: Antiplatelet activity in human platelet assessed as inhibition of CRP-XL-induced platelet aggregation at 20 uM incubated for 5 mins prior to CRP-XL challenge measured over 5 mins by […]; procedure, shortened: as §1
[5] = system: Platelet; experiment: Antiplatelet activity in human platelet assessed as inhibition of thrombin-induced platelet aggregation at 20 uM incubated for 5 mins prior to thrombin challenge measured over 5 mins by […]; procedure, shortened: as §1
[6] = system: Platelet; experiment: Antiplatelet activity in human platelet assessed as inhibition of CRP-XL-induced activated Gp2b/3a expression incubated for 5 mins prior to CRP-XL challenge measured after 15 mins by flow cytometry
Procedure, shortened: (§2)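 Washed platelets from donor buffy coat in modified Tyrode-HEPES (pH 7.4, 2 mM Ca2+), pre-incubated 5 min with DMSO or compound. Flow cytometry: CRP-XL stimulation with FITC-PAC-1 for 15 min at room temperature, 10,000 events, PAC-1 mean fluorescence and % positive platelets. Phosphotyrosine: CRP-XL 5 μg/mL, SDS/EDTA (2%/1 mM final) lysates, immunodot blot with 4G10, HRP secondary, chemiluminescence.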

[7] = system: Platelet; experiment: Antiplatelet activity in human platelet assessed as inhibition of CRP-XL-induced phosphotyrosine level incubated for 5 mins prior to CRP-XL challenge measured after 5 mins by immunodot blot analysis; procedure, shortened: as §2

Row | SMILES | IC50 [1] [µM] | other results
1 | O=C1CC2OCCCC2=NN1 (configuration not stated) | > 100 | –
2 | O=c1c(CO)ccnn1Cc1ccccc1 | > 100 | –
3 | O=c1c(CBr)ccnn1Cc1ccccc1 | > 100 | –
4 | O=c1cc(CBr)cnn1Cc1ccccc1 | > 100 | –
5 | O=c1cc2c(n[nH]1)CCCO2 | > 100 | –

Continued, in another order:

Row | IC50 [1] [µM] | SMILES | other results
6 | > 100 | O=c1cc(CO)cnn1Cc1ccccc1 | –
7 | 3.75 | O=c1cc(COCc2ccccc2)cnn1Cc1ccccc1 | –
8 | 17.5 | O=c1c(COCc2ccccc2)ccnn1Cc1ccccc1 | –
9 | 1.31 | CC(C)(C)[Si](OCc1ccnn(Cc2ccccc2)c1=O)(c1ccccc1)c1ccccc1 | –
10 | 70.6 | O=C1CC2OCCC2=NN1 (configuration not stated) | –
11 | 0.55 | CC(C)(C)[Si](OCc1cnn(Cc2ccccc2)c(=O)c1)(c1ccccc1)c1ccccc1 | inhibition [2]: inactive; inhibition [3]: inactive; inhibition [4]: Active; inhibition [5]: inactive; inhibition [6]: Active; inhibition [7]: Dose-dependent effect
